The values that follow come from ChEMBL document CHEMBL1156309, “Design and optimization of a substituted amino propanamide series of renin inhibitors for the treatment of hypertension” (Bioorg Med Chem Lett, 2010).

The target of data set [1] is T1, Renin (Homo sapiens, UniProt P00797).
T1 sequence (P00797 whole entry): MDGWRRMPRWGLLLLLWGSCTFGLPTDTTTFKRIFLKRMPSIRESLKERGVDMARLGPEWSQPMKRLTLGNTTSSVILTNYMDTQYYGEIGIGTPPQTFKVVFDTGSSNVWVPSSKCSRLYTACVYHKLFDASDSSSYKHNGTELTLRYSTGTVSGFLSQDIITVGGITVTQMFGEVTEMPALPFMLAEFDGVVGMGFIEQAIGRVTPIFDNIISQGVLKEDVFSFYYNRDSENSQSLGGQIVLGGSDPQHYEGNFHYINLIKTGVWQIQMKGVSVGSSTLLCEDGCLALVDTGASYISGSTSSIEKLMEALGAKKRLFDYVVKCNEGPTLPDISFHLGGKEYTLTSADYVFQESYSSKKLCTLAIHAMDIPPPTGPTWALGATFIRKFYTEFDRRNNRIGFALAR
Nature of the data set: Inhibition of human recombinant renin in PBS buffer at pH 7.4. The method in brief: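 Recombinant human renin (3 pg/µL) in PBS with 1 mM EDTA, 0.1% BSA, pH 7.4, with human tetradecapeptide (1-14) substrate and hydroxyquinoline sulfate. Compounds diluted in DMSO; incubation 3 h at 37 °C. Angl accumulation measured; percent inhibition at each concentration, IC50 from curve fit. Average of at least two replicates.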

Data set [2] concerns the target T1, Renin. Nature of the data set: Inhibition of human recombinant renin in human citreated-plasma. Summed up:
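Pooled human citrate plasma supplemented with recombinant human renin (150 pg/mL final). Compounds in DMSO at various concentrations added to plasma mixed with trapping anti-Angl antibody (final antiserum dilution 1:50,000) in Tris/EDTA, pH 7.2; incubation 2 h at 37 °C. Angl accumulation read by immunoassay; IC50 from curve fit. Average of at least two replicates.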

Data set [3] in a line: Oral bioavailability in Sprague-Dawley rat at 30 mg/kg. It counts as ADME, organism-based. The conditions noted are these: in vivo.
Data set [4] in a line: AUC in Sprague-Dawley rat at 30 mg/kg, po. To be noted: plasma. Set-up: dose 30 mg/kg, route oral. It counts as ADME, organism-based.
A short description of data set [5]: Clearance in Sprague-Dawley rat at 30 mg/kg, po and 5 mg/kg, iv. The class given is ADME, organism-based. To be noted: in vivo.
Data set [6] can be described thus: Half life in Sprague-Dawley rat at 30 mg/kg, po and 5 mg/kg, iv. It counts as ADME, organism-based. To be noted: in vivo.
A short description of data set [7]: Volume of distribution at steady state in Sprague-Dawley rat at 30 mg/kg, po and 5 mg/kg, iv. To be noted: in vivo, read-out: Vdss. It counts as ADME, organism-based.
Data set [8] can be described thus: Oral bioavailability in Beagle dog at 3 mg/kg. The class given is ADME, organism-based, Canis lupus familiaris. The conditions noted are these: in vivo.
A short description of data set [9]: AUC in Beagle dog at 3 mg/kg, po. The class given is ADME, organism-based, Canis lupus familiaris. The conditions noted are these: plasma. Also noted: dose 3 mg/kg, route oral.
A short description of data set [10]: Clearance in Beagle dog at 3 mg/kg, po and 1 mg/kg, iv. It counts as ADME, organism-based, Canis lupus familiaris. The conditions noted are these: in vivo.
Data set [11] can be described thus: Half life in Beagle dog at 3 mg/kg, po and 1 mg/kg, iv. The class given is ADME, organism-based, Canis lupus familiaris. The conditions noted are these: in vivo.
Data set [12] in a line: Volume of distribution at steady state in Beagle dog at 3 mg/kg, po and 1 mg/kg, iv. It counts as ADME, organism-based, Canis lupus familiaris. The conditions noted are these: in vivo, read-out: Vdss.
In another data set the test system is Rattus norvegicus. Nature of the data set: Antihypertensive activity in telemetered double-transgenic rat assessed as decrease in blood pressure at 3 mg/kg, po after 2 days. The class given is functional. The method in brief:
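Telemetered double-transgenic rats (n = 8) dosed orally at 3 mpk. Blood pressure monitored by telemetry; maximum fall in mm Hg and duration of action recorded.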

The next data set deals with Cytochrome P450 3A4 (Homo sapiens, UniProt P08684). Nature of the data set: Inhibition of CYP3A4 after 30 mins. The class given is ADME.
Cytochrome P450 3A4, sequence (P08684 whole entry): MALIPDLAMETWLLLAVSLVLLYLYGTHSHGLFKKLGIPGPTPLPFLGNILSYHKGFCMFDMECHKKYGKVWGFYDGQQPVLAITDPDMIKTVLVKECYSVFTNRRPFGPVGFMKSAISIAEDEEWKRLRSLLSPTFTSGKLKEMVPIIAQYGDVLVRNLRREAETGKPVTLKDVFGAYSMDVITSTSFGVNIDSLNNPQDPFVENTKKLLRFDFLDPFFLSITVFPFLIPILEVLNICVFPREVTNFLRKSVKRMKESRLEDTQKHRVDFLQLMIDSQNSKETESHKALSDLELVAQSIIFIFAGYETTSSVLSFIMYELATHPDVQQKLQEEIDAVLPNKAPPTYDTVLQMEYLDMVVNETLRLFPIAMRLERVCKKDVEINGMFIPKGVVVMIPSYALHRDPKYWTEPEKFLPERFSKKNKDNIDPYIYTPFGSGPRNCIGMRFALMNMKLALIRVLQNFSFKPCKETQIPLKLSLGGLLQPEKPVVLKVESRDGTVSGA
The subject of another data set is Canis familiaris. Nature of the data set: Antihypertensive activity in Beagle assessed as prolongation of CV intervals at 12 uM, iv after 2 days. It counts as functional, Canis lupus familiaris. The method in brief: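 Beagle dogs given compound intravenously up to 12 µM plasma exposure. QTc, PR and QRS intervals monitored for prolongation.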

What is called IC50 is the midpoint of a concentration-inhibition curve. As for `COCCCc1cc(CN(C(=O)C(CN)Cc2ccc(CCCOc3c(Cl)cc(C)cc3Cl)cc2)C2CC2)c(Cl)cn1` (stereo unspecified), the IC50 at Renin [1] was found to be 0.19 nM; on Renin [2], 2.2 nM.
As for `COCCc1ccc(Cl)c(CN(C(=O)C(CN)Cc2ccc(CCCOc3c(Cl)cc(C)cc3Cl)cc2)C2CC2)c1` (stereo unspecified), the half-maximal inhibitory concentration (IC50) at Renin [1] worked out at 0.19 nM.
As to `NCCC(CC(=O)N(Cc1cccc(Cl)c1Cl)C1CC1)c1ccc(CCCOc2c(F)ccc(F)c2Cl)cc1` (stereo unspecified), the IC50 at Renin [1] was 650 nM.
On the same count and under the same terms, as for `COCCOc1ccc(Cl)c(CN(C(=O)C(CN)Cc2ccc(CCCOc3c(Cl)cc(C)cc3Cl)cc2)C2CC2)c1` (stereo unspecified), the figure is 0.21 nM.
As to `CC(=O)N(C)Cc1ccc(Cl)c(CN(C(=O)C(CN)Cc2ccc(CCCOc3c(Cl)cc(C)cc3Cl)cc2)C2CC2)c1` (stereo unspecified), the concentration for half-maximal inhibition (IC50) on Renin [1] worked out at 2.9 nM; on Renin [2], 250 nM.
In the case of `Cc1cc(Cl)c(OCCCc2ccc(CC(CN)C(=O)N(Cc3cc(CCCN(C)C)ccc3Cl)C3CC3)cc2)c(Cl)c1` (stereo unspecified), the half-inhibitory concentration (IC50) stood at 1.5 nM at Renin [1] and 103 nM at Renin [2].
In general, bioavailability refers to the share of a dose that reaches the circulation, judged against a reference dose that is usually intravenous. As usually defined, the AUC is the area under the concentration-time curve, a measure of exposure. Low values mean less exposure, high ones more exposure. One may read the half-life as how long it takes for the measured level to halve. A lower half-life goes with rapid decline. On to `COCCCc1cc(CN(C(=O)[C@@H](CN)Cc2ccc(CCCOc3c(Cl)cc(C)cc3Cl)cc2)C2CC2)cc(OCCOC)c1`, for which the figures for the bioavailability in data set [3] and in data set [8] were 48% and 36%, respectively. In addition, the AUC worked out at 27.5 µM·h in [4] and 0.7 µM·h in [9]. In addition, the clearance was determined as 13 mL/min/kg in data set [5] and 35 mL/min/kg in data set [10]. Further, the half-life was 4 h in data set [6] and 7.5 h in [11]. The Vd worked out at 3.6 L/kg in data set [7] and 15 L/kg in data set [12]. The Activity in the data set on Rattus norvegicus is on record as 35 mmHg. In addition, the half-maximal inhibitory concentration (IC50) at Cytochrome P450 3A4 came out at 1300 nM.
Turning to `CNCC(Cc1ccc(CCCOc2c(F)ccc(F)c2Cl)cc1)C(=O)N(Cc1cccc(Cl)c1Cl)C1CC1` (stereo unspecified), the IC50 at Renin [1] turned out to be 1.9 nM; on Renin [2], 350 nM.
Taken in the same sequence, the figures for `NCC(Cc1ccc(CCCOc2c(F)ccc(F)c2Cl)cc1)C(=O)N(Cc1cccc(Cl)c1Cl)C1CC1` (racemic) were 0.79 nM and 21 nM.
Turning to `O=C(C(CNCc1ccccc1)Cc1ccc(CCCOc2c(F)ccc(F)c2Cl)cc1)N(Cc1cccc(Cl)c1Cl)C1CC1` (stereo unspecified), on Renin [1], the concentration for half-maximal inhibition (IC50) came to 260 nM.
`Cc1cc(Cl)c(OCCCc2ccc(CC(CN)C(=O)N(Cc3cc(CCC#N)ccc3Cl)C3CC3)cc2)c(Cl)c1` (stereo unspecified): the 50% inhibitory concentration (IC50) was determined as 0.27 nM on Renin [1] and 10 nM at Renin [2].
Taken in the same sequence, the figures for `Cc1cc(Cl)c(OCCCc2ccc(CC(CN)C(=O)N(Cc3cccc(Cl)c3Cl)C3CC3)cc2)c(Cl)c1` (stereo unspecified) were 0.4 nM and 29 nM.
For `COCCCc1cc(CN(C(=O)C(CN)Cc2ccc(CCCOc3c(Cl)cc(C)cc3Cl)cc2)C2CC2)c(Cl)c[n+]1[O-]` (stereo unspecified), in that order: 0.3 nM and 1.8 nM.
Regarding `Cc1cc(Cl)c(OCCCc2ccc(C[C@@H](CN)C(=O)N(Cc3cc(CCCC#N)ccc3Cl)C3CC3)cc2)c(Cl)c1`, the IC50 at Renin [1] worked out at 0.11 nM; on Renin [2] it was 4.6 nM.
In the case of `COCCCc1ccc(Cl)c(CN(C(=O)[C@H](CN)Cc2ccc(CCCOc3c(Cl)cc(C)cc3Cl)cc2)C2CC2)c1`, the IC50 turned out to be 0.09 nM at Renin [1], 2.4 nM on Renin [2] and 130 nM on Cytochrome P450 3A4. Also, the values for the bioavailability in data set [3] and in data set [8] were 41% and 32%, respectively. Moreover, the area under the curve (AUC) in data set [4] was found to be 8.3 µM·h; in [9], 1.3 µM·h. Further, the figures for the clearance in data set [5] and in data set [10] were 35 mL/min/kg and 16 mL/min/kg, respectively. The half-life in [6] was 6 h; in [11] it was 17 h. Also, the Vd is 12 L/kg in data set [7] and 8.4 L/kg in [12]. Moreover, the Activity in the data set with Rattus norvegicus is on record as 27 mmHg; in the data set with Canis familiaris it was under 5%.
As to `Cc1cc(Cl)c(OCCCc2ccc(CC(CN)C(=O)N(Cc3cc(CCCO)ccc3Cl)C3CC3)cc2)c(Cl)c1` (stereo unspecified), the IC50 at Renin [1] was 0.09 nM; on Renin [2], 6.4 nM.
Consider `CC(CN)(Cc1ccc(CCCOc2c(F)ccc(F)c2Cl)cc1)C(=O)N(Cc1cccc(Cl)c1Cl)C1CC1` (stereo unspecified), for which the half-maximal inhibitory concentration (IC50) on Renin [1] stood at 210 nM.
For the molecule `COCCCc1cc(Cl)c(Cl)c(CN(C(=O)C(CN)Cc2ccc(CCCOc3c(Cl)cc(C)cc3Cl)cc2)C2CC2)c1` (stereo unspecified), the half-inhibitory concentration (IC50) on Renin [1] was determined as 0.26 nM; at Renin [2], 31 nM.
Take `COCCCc1ccc(Cl)c(CN(C(=O)C(CN)Cc2ccc(CCCOc3c(Cl)cc(C)cc3Cl)cc2)C2CC2)c1` (racemic): the IC50 at Renin [1] was found to be 0.26 nM; at Renin [2], 5.8 nM.
